According to ChEMBL document CHEMBL1148356, “Synthesis and biological evaluation of 3-heterocyclyl-7,8,9,10-tetrahydro-(7,10-ethano)-1,2,4-triazolo[3,4-a]phthalazines and analogues as subtype-selective inverse agonists for the GABA(A)alpha5 benzodiazepine binding site” (J Med Chem, 2004):

Experiments:
[1] = target: GABA-A receptor; alpha-1/beta-3/gamma-2 (Homo sapiens) (UniProt P14867+P18507+P28472); test: Percent change in electrophysiological response in Xenopus oocytes expressing Alpha1-beta3-gamma2 GABA-A receptor; format: functional, cell-based; conditions: Oocyte
In short: (§1)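 Two-electrode voltage clamp on Xenopus oocytes injected with human GABA-A subunit cDNAs, 24-72 h expression, perfused with modified Barth's medium at pH 7.5, clamped between -40 and -70 mV. The GABA EC20 was titrated against a 3 mM GABA maximum. […] Result is % change of control current, mean ± SE of ≥4 oocytes.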

[2] = target: GABA A receptor alpha-4/beta-3/gamma-2 (Homo sapiens, UniProt P18507+P28472+P48169); test: Inhibition of [3H]-Ro-15-1788 binding to human alpha-4-beta-3-gamma-2 GABA-A receptor expressed in L(tk-) cells; format: cell-based
Chain of GABA A receptor alpha-4/beta-3/gamma-2 (P48169 whole entry, one chain of several): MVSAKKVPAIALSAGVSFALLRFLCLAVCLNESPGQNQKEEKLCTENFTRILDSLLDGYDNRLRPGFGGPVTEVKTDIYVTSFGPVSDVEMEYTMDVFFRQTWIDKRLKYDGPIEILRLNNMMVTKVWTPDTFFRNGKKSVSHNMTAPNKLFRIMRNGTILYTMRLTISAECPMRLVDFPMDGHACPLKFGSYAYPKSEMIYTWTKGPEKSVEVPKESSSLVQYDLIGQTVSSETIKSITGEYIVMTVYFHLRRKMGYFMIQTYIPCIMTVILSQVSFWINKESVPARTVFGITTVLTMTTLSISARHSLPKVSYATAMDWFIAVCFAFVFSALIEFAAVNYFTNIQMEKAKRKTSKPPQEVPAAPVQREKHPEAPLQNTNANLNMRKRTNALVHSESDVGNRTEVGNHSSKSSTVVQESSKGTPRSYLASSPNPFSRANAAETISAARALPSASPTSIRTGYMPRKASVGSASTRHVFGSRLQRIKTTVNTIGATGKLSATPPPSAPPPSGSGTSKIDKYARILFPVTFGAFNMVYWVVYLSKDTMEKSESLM

[3] = target: GABA-A receptor; alpha-2/beta-3/gamma-2 (Homo sapiens) (UniProt P18507+P28472+P47869); test: Percent change in electrophysiological response in Xenopus oocytes expressing Alpha2-beta3-gamma2 GABA-A receptor; format: functional, cell-based; conditions: Oocyte; in short: as §1
[4] = target: T1, GABA-A receptor; alpha-5/beta-3/gamma-2 (Homo sapiens, UniProt P18507+P28472+P31644); test: Binding affinity towards human alpha-5-beta-3-gamma-2 GABA-A receptor using [3H]Ro-151788 expressed in L(tk-) cells; format: cell-based
T1 sequence (P18507 whole entry): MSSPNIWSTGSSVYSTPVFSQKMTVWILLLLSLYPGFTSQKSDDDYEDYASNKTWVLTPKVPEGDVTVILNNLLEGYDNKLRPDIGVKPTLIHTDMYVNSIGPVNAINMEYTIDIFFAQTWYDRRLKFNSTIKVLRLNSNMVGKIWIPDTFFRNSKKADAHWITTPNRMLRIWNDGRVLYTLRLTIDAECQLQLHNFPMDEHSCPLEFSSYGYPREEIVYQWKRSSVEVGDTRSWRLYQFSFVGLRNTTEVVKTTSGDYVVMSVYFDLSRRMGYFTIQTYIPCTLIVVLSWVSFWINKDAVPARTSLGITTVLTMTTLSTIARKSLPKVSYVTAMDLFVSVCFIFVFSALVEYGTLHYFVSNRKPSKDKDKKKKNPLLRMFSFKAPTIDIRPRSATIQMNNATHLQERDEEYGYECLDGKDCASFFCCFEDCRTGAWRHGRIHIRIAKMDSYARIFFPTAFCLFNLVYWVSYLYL
T1 sequence (P28472 whole entry): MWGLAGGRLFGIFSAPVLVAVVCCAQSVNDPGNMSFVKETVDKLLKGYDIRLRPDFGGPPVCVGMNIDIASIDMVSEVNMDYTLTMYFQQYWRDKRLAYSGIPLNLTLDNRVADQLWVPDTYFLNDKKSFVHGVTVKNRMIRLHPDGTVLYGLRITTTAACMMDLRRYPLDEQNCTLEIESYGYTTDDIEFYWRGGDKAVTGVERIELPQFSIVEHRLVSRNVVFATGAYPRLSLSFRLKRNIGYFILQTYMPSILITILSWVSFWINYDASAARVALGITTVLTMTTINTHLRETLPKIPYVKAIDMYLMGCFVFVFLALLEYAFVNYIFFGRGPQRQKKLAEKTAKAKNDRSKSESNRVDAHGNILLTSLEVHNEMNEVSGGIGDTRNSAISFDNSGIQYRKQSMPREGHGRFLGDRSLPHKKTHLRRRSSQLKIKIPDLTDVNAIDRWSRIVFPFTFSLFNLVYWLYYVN
T1 sequence (P31644 whole entry): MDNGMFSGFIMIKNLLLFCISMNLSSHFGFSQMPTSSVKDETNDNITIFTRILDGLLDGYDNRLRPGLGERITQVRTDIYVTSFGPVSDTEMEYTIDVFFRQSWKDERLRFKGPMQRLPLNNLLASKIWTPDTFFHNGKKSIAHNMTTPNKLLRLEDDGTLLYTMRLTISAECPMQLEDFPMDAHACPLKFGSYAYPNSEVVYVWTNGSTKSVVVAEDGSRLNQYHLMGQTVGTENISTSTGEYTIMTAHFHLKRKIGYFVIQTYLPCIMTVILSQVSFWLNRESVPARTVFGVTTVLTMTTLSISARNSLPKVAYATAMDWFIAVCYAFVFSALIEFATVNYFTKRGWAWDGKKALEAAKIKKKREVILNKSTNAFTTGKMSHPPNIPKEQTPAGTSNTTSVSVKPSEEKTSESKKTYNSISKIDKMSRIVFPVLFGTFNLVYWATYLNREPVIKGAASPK

[5] = target: T1, GABA-A receptor; alpha-5/beta-3/gamma-2; test: Effective concentration against human Alpha-5-beta-3-gamma-2 GABA-A receptor was determined; format: functional
In short: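 Whole-cell patch clamp was run on Ltk- cells stably expressing human α5β3γ2s. Bath solution was NaCl/NaHCO3/glucose buffer, pH 7.2. Pipettes held 130 mM CsCl, 10 mM EGTA, 3 mM Mg-ATP, pH 7.3. Drug was applied by double-barreled pipette with an EC20 GABA concentration, and concentration–response data were fitted to a Hill equation for EC50. Values are mean ± SEM of at least five fitted curves, with at least five cells per point.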

[6] = target: GABA-A receptor; alpha-3/beta-3/gamma-2 (Homo sapiens) (UniProt P18507+P28472+P34903); test: Percent change in electrophysiological response in Xenopus oocytes expressing Alpha3-beta3-gamma2 GABA-A receptor; format: functional, cell-based; conditions: Oocyte; in short: as §1
[7] = target: T2, GABA-A receptor; alpha-3/beta-3/gamma-2 (Homo sapiens, UniProt P18507+P28472+P34903); test: Binding affinity towards human gamma-aminobutyric-acid A receptor alpha-3-beta-3-gamma-2 using [3H]Ro-151788 expressed in L(tk-) cells; format: cell-based
T2 sequence (P18507 whole entry): T1 sequence (P18507 whole entry)
T2 sequence (P28472 whole entry): T1 sequence (P28472 whole entry)
T2 sequence (P34903 whole entry): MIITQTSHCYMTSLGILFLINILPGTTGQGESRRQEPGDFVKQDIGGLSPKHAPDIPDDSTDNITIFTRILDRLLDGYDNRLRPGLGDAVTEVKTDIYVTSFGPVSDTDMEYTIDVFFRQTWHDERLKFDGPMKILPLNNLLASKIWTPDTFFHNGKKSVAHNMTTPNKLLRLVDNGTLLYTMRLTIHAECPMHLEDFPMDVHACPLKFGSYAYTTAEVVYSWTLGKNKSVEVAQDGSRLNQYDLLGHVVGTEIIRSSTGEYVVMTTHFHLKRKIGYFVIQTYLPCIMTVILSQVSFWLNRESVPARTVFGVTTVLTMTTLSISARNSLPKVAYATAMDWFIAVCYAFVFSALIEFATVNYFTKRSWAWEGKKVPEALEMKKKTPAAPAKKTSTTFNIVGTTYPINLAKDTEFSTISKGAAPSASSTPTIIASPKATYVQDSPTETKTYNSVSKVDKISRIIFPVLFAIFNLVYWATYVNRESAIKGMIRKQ

Work on `Cc1cc(-c2nnc3c4ccccc4c(OCc4ccccn4)nn23)no1` yielded an Efficacy [1] of -2%, a Ki [2] of 244 nM and an Efficacy [3] of 15%. The Ki [4] was 0.8 nM, the EC50 [5] was 2.5 nM and the Efficacy [6] was -4%. The Ki [7] was 1.4 nM.
